Measurements as given in the array DNA melting data of Ke et al. (doi:10.1101/2024.01.08.574731).

How the values were obtained:
[1] = folding enthalpy; higher = less favourable; fluorescence melt of hairpins on a sequencing array, two-state fit; details: sodium 0.088 M
How it was run: (§1)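 In 50 mM Na-HEPES pH 8.0 containing 25 mM NaCl, hairpins from the library on a sequenced MiSeq flow cell were imaged for Cy3 fluorescence at 2.5 °C steps up to 60 °C, with Cy3 and quencher oligos annealed. After normalisation to pre-quench Cy3 and to control constructs, two-state fits with bootstrapping gave melting temperature and folding enthalpy. Four replicates were combined by inverse-variance weighting, and fitted temperatures were shifted up by 9.35 °C to match UV melts.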

[2] = melting temperature; fluorescence melt of hairpins on a sequencing array, two-state fit, raised by 9.35 °C to match UV melts; details: sodium 0.088 M
How it was run: as §1

Sequence | folding enthalpy [1] [kcal/mol] | Tm [2] [°C]
GGTGTGCGAAAGCAAACC (((.(((....))).))) | -35.5 | 56
GGTGTGCGAAAGCATACC (((.(((....))).))) | -38.4 | 63.6
GGTGTGTCGAAAGACACC (((..(((....)))))) | -10.2 | 47.8
GGTGTTGGAAACAACGCC ((.((((....)))).)) | -36.1 | 57.3
GGTGTTGGAAACAATGCC ((..(((....)))..)) | -21 | 41.8
GGTTAACGAAAGTTACC (((.(((....)))))) | -21.9 | 43.9
GGTTAACGAAAGTTCACC (((.(((....))).))) | -31.3 | 43
GGTTAAGAAATTAACC ((((((....)))))) | -23.8 | 43.5
GGTTAAGGAAACTTAACC (((((((....))))))) | -38.5 | 52.7
GGTTACCGAAAGGTTACC (((.(((....))).))) | -30.3 | 52.6
GGTTACGAAAGTAATACC ((((((....)))..))) | -14.9 | 33.5
GGTTACGAAAGTATGACC ((((((....)))..))) | -15.1 | 30.4
GGTTACGAAAGTATTACC ((((((....)))..))) | -15.2 | 29.6
GGTTACGGAAACATAACC (((((.(....).))))) | -17 | 35.8
GGTTACGGAAACGTAGCC ((.((((....)))).)) | -28.6 | 51.7
GGTTACGGAAACGTAGTC (..((((....))))..) | -12.7 | 25.7
GGTTAGCGAAAGCTTACC (((.(((....))).))) | -23.2 | 52
GGTTAGGGAAACCTGATC (.(.(((....))).).) | -11.7 | 31
GGTTATCGAAAGATGACC (((.(((....))).))) | -48.6 | 51.7
GGTTATGGAAACACAACC ((((.((....)).)))) | -24.6 | 33.8
GGTTATGGAAACATAACC (((((((....))))))) | -41.1 | 55.6
GGTTCAGGAAACTGGATC (.(.(((....))).).) | -10.2 | 30
GGTTCCCCGAAAGGGACC (((..(((....)))))) | -17.9 | 45

Sequence | folding enthalpy [1] [kcal/mol] | Tm [2] [°C]
GGTTCCCGAAAGGGGACC (((.(((....))).))) | -30.8 | 67.6
GGTTCCGAAAGGAGAACC ((((((....)))..))) | -24.5 | 45.1
GGTTCCGGAAACGAAACC ((((.((....)).)))) | -24.8 | 42.9
GGTTCCGGAAACGGAGTC (..((((....))))..) | -11.7 | 34.1
GGTTCCGGAAACGGGATC (.(.(((....))).).) | -19.4 | 39.9
GGTTCCTCGAAAGAGACC (((..(((....)))))) | -10.1 | 25.8
GGTTCGGGAAACCGAACC (((((((....))))))) | -38.2 | 69.2
GGTTCGGGAAACCGAGTC (..((((....))))..) | -13.1 | 36.5
GGTTCTGGAAACAGAATC (.(((((....))))).) | -34.2 | 45
GGTTCTGGAAACAGAGCC ((.((((....)))).)) | -30.5 | 50.6
GGTTCTGGAAACAGGACC (((.(((....))).))) | -45.3 | 50.6
GGTTCTTCGAAAGAAACC (((..(((....)))))) | -13.4 | 29.1
GGTTGACGAAAGTCTACC (((.(((....))).))) | -33.1 | 53.8
GGTTGAGGAAACTTGACC (((..((....))..))) | -14.6 | 32.1
GGTTGCCCGAAAGGGACC (((..(((....)))))) | -11.5 | 37.9
GGTTGCGAAAGCAAAACC ((((((....)))..))) | -19.5 | 48.9
GGTTGCGAAAGCAATACC ((((((....)))..))) | -13.3 | 42.9
GGTTGCGAAAGCACAACC ((((((....)))..))) | -19.6 | 44.2
GGTTGCGGAAACGCGATC (.(.(((....))).).) | -19.7 | 41.7
GGTTGCGGAAACGTAGCC ((.(.((....)).).)) | -27.3 | 40.2
GGTTGCGGAAACGTGACC (((..((....))..))) | -32.2 | 48.8
GGTTGGCCGAAAGGCACC (((..(((....)))))) | -12.8 | 41.4
GGTTGGCGAAAGCCGACC (((.(((....))).))) | -29.3 | 69.3
